The source of these data is PubChem BioAssay.

The source made the active and inactive calls.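 The calls were made as follows, unless noted: active = fluorescence slope after compound addition differing from the mean of all tested samples at 99.7% confidence, mostly higher but some lower; inactive = the rest.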

Experiment [1] in a line: inhibitors of TNFa-induced NFkB p65 translocation, primary screen, imaging, HUVEC, MLSMR starter and 10KST1 sets (AID 438;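 active = inhibition above 20% together with a positive visual image hit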;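 also: compound added about 3h40 before a 20 min TNFalpha stimulation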;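 as to inhibition: signal is the nuclear over cytoplasmic p65 intensity ratio per well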). Particulars: HUVEC TNFa-induced p65 nuclear translocation; cell count: measured here: nuclei count (cytotoxicity indicator), at 2.08 µM unless noted; inhibition: at 2 µM, stronger effect = higher value unless noted.
A short description of experiment [2]: inhibitors of E-selectin induction by TNFa, primary screen, imaging, HUVEC, immunofluorescence, MLSMR starter and 10KST1 sets (AID 487;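 active = visually confirmed hit in the image check and inhibition above 20%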;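 as to inhibition: signal is fraction of cell area covered by stained E-selectin grains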;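 as to nuclei count: 100% = median nuclei count of all wells on the same plate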). To be noted: HUVEC TNFalpha-induced E-selectin immunofluorescence imaging, at 2 µM; inhibition: stronger effect = higher value; nuclei count: measured here: cell number, toxicity.
Experiment [3] can be described thus: DUSP6 inhibitors restoring Erk phosphorylation by chemical complementation, primary imaging in DUSP6-transfected HeLa (AID 609;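 active = compounds giving at least 50% inhibition in the cell-based MKP-3 phosphatase rescue imaging test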;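 as to inhibition: phospho-Erk level distribution per well compared with pooled transfected vehicle control wells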). To be noted: HeLa MKP-3 transfected, phospho-Erk imaging KS statistic, at 10 µM.
For experiment [4], the target named is Dual specificity protein phosphatase 6 (Homo sapiens) (UniProt Q16828). The description is as above. Particulars: HeLa MKP-3 transfected, phospho-Erk imaging KS statistic, at 10 µM, stronger effect = higher value.
Experiment [5] concerns the target Voltage-gated potassium channel subunit beta-2 (Rattus norvegicus) (UniProt P62483). As to the kind of experiment: KvBeta enzyme negative modulators, primary screen, biochemical, NADPH fluorescence (AID 622;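 active = fluorescence slope higher than the sample average by over 3 SD, cut at about -0.22 in these data, passing the limit was not always enough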;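 also: slope of raw intensity against log time taken from 70 to 1610 s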). Particulars: recombinant KvBeta, 4-cyanobenzaldehyde reduction, at 10 µM, stronger effect = higher value.
Experiment [6] has the same target. As to the kind of experiment: KvBeta positive modulators, primary screen, biochemical, NADPH fluorescence (AID 623;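 active = NADPH fluorescence slope more negative than the mean of all samples by about 3 SD, 99.7% confidence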;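 also: fluorescence intensity change per second fitted from 20 to 320 s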). To be noted: Recombinant KvBeta, NADPH fluorescence decrease slope, 10 min; at 10 µM; stronger effect = lower value.
The target of experiment [7] is Muscarinic acetylcholine receptor M4 (Homo sapiens) (UniProt P08173). As to the kind of experiment: compounds altering M4/GIRK thallium flux, either direction, primary screen, M4 allosteric agonist project, cell-based, HEK293 M4/GIRK, BTC-AM (AID 625).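 Also: thallium influx through GIRK channels coupled to M4 in HEK293 cells with BTC-AM dye.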 Particulars: at 10 µM, actives lie on both sides. A digest of the protocol: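 assay system = HEK293 cells with M4 receptor and GIRK channels | medium = pH 7.3 thallium assay buffer | doses = 10 µM final, single point | timing = cells overnight at 37 °C, BTC-AM loading 1 h, reads 2 min total | signal = BTC-AM fluorescence, 1 Hz kinetic reads | read-out = post-addition slope, 15–24 s, of baseline-normalized fluorescence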

Experiment [8] in a line: inhibitors of larval lipid processing in zebrafish, primary screen, whole organism, PED6 fluorescence, gall bladder and intestine (AID 686;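 active = a full or partial loss of lipid-probe fluorescence in the fish gall bladder, intestine or both, judged by eye; inactive = no fluorescence loss, or compound toxic to the fish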;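 also: larvae 5 to 7 days old with five fish per well; signal comes from phospholipase A2 cleavage of quenched PED6 carried via bile; overnight exposure to compound and PED6 before scoring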). To be noted: Zebrafish larvae PED6 lipid processing, fluorescence scoring. Put shortly:
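Also added: quenched phospholipase substrate PED6, 100 nM final, ingested by larvae; System: zebrafish larvae, 5-7 d; Quantity: 5 larvae per well; Compound: 20 µM single dose; Schedule: overnight compound and PED6 incubation; Read-out: visual per-well fluorescence inhibition score; Measured by: By-eye fluorescence microscopy; Medium: E3.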

A short description of experiment [9]: inhibitors of Chlamydomonas gravitaxis, primary screen, whole organism, Chlamydomonas reinhardtii, WT vs cilia-less mutant, absorbance, 96-well (AID 463189;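 active = inhibition at or above 50% relative to wild type and mutant plate controls; inactive = inhibition below 50%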;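 also: 0% = wild type cc124 cells in DMSO and 100% = ciliumless bld1 mutant cells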). Particulars: OD600 absorbance, 2 days, at 10 µM, stronger effect = higher value.
[10] abbreviates: measured here: cell density z-score.
[11] abbreviates: measured here: nuclear c-Myc green intensity z-score.
[12] abbreviates: measured here: nuclear pErk red intensity z-score, stronger effect = higher value.

Sequence of Voltage-gated potassium channel subunit beta-2 (Rattus norvegicus) (P62483 whole entry, looked up): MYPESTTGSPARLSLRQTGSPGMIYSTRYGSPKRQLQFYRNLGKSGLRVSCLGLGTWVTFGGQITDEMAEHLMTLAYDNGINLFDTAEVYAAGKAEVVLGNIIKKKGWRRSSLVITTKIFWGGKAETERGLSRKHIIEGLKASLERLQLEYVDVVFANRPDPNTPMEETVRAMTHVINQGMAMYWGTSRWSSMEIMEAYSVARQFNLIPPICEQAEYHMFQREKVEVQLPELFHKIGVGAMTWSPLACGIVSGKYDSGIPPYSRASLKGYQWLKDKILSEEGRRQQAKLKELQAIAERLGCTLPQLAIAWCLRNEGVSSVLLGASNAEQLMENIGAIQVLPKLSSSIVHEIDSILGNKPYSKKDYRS
Sequence of Dual specificity protein phosphatase 6 (Homo sapiens) (Q16828 whole entry, looked up): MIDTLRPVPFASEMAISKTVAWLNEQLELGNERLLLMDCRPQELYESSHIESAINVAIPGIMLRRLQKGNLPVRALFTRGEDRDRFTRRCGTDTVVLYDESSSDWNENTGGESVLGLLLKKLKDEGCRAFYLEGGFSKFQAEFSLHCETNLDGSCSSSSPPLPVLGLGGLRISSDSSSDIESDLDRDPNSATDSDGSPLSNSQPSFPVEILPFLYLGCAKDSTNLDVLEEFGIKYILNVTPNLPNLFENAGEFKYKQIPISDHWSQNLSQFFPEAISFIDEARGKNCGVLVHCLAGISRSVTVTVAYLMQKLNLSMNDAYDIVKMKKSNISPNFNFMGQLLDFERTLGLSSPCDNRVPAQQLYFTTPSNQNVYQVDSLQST
Sequence of Muscarinic acetylcholine receptor M4 (Homo sapiens) (P08173 whole entry, looked up): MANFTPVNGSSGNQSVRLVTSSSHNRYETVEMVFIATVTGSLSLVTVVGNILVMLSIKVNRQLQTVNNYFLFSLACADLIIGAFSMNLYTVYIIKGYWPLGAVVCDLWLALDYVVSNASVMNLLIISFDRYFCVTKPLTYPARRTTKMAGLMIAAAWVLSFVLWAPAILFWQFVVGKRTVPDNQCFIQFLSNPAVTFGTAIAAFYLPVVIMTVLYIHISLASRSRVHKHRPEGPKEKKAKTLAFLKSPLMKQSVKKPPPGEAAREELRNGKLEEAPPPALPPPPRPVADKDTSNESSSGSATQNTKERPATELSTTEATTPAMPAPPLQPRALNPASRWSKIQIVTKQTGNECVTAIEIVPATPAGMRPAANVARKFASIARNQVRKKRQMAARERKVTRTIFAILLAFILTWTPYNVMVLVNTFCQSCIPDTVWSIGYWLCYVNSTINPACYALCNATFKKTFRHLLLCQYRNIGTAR

Consider `Nc1c(C(=O)NCc2ccco2)c2nc3ccccc3nc2n1Cc1ccc(F)cc1`, for which, in experiment [1], the cell count is 678. Moreover, the inhibition is 12.5% (inactive) in [1], -9% (inactive) in [2], -7.67% (inactive) in experiment [4] and 34.8% (inactive) in experiment [9]. In experiment [2], this molecule displayed a nuclei count of 108%. The results for the z-score in experiment [3] (setting [10]), in [3] (setting [11]) and in experiment [3] (setting [12]) were 0.15, 1.06 and -0.878, respectively. For the same molecule, the fluorescence slope in [5] is -0.236 (inactive); in [7], 0.00698 (inactive). The NADPH fluorescence slope in [6] is -1e-05 (inactive). In addition, the call in [8] was inactive.
`CCCCNC(=O)Nc1ccc(C(O)(C(=O)OCC)C(F)(F)F)cc1` (stereo unspecified): the cell count in experiment [1] was found to be 688. Moreover, the inhibition in experiment [1] is -5.9% (inactive); in [2], -16.7% (inactive); in experiment [4], 3.49% (inactive); in [9], 5.22% (inactive). In experiment [2], the nuclei count came to 173%. Besides, the figures for the z-score in [3] (setting [10]), in experiment [3] (setting [11]) and in experiment [3] (setting [12]) were -0.832, -1.24 and 1.19, respectively. Further, the fluorescence slope is -0.432 (inactive) in experiment [5] and 0.00537 (inactive) in [7]. Also, in [6], the NADPH fluorescence slope was -4.2e-05 (inactive). For the same molecule, the molecule was classed as inactive in experiment [8].
Molecule `Nc1ncc(P(=S)(N2CCOCC2)N2CCOCC2)s1` gave a cell count in [1] of 452. In addition, the inhibition is -2.7% (inactive) in experiment [1], -296% (inactive) in [2], 4.37% (inactive) in [4] and 11.1% (inactive) in [9]. The molecule further had a nuclei count in experiment [2] of 169%. Further, the z-score in [3] (setting [10]) was -0.00628; in experiment [3] (setting [11]), -0.183; in [3] (setting [12]), -1.06. Also, the fluorescence slope is -0.461 (inactive) in experiment [5] and 0.00503 (inactive) in experiment [7]. Moreover, the NADPH fluorescence slope in experiment [6] is -8.8e-05 (inactive). Moreover, the molecule was called inactive in experiment [8].
As to `Cc1c(N=Cc2c(O)n(Cc3ccco3)c(=O)[nH]c2=O)c(=O)n(-c2ccccc2)n1C`, the cell count in experiment [1] was 591. Further, the inhibition in experiment [1] was -1.8% (inactive); in [2], -156% (inactive); in experiment [4], 11.4% (inactive); in experiment [9] it was 11.7% (inactive). In experiment [2], the nuclei count was 133%. The z-score is 0.39 in [3] (setting [10]), 0.06 in experiment [3] (setting [11]) and -0.372 in experiment [3] (setting [12]). Further, the values for the fluorescence slope in experiment [5] and in experiment [7] were -0.492 (inactive) and 0.00411 (inactive), respectively. For the same molecule, in [6], the NADPH fluorescence slope was -0.000124 (inactive). Also, the outcome in [8] was inactive.
In turn, `Nc1c(C(=O)NCc2ccco2)c2nc3ccccc3nc2n1CCN1CCCCC1` yielded a cell count in [1] of 676. For the same molecule, the inhibition in [1] was 18.1% (inactive); in experiment [2], 50.8% (inactive); in experiment [4] it was -6.06% (inactive); in experiment [9], 131% (active). The molecule also returned a nuclei count in [2] of 138%. The z-score in experiment [3] (setting [10]) was -0.477; in [3] (setting [11]) it was 2.3; in experiment [3] (setting [12]), -0.0288. The fluorescence slope was -0.0963 (inactive) in [5] and 0.00537 (inactive) in experiment [7]. In addition, the NADPH fluorescence slope in [6] was -2.8e-05 (inactive). Further, the molecule was classed as inactive in experiment [8].
On to `CN(C)CCOC(=O)c1cn(Cc2ccccc2)c2ccccc12`, for which the cell count in experiment [1] was 639. Moreover, the inhibition in experiment [1] is -9.5% (inactive); in experiment [2], -111% (inactive); in experiment [4], -6.06% (inactive); in experiment [9], 37% (inactive). In [2], the nuclei count was 182%. Besides, the z-score is 1.72 in [3] (setting [10]), -0.185 in experiment [3] (setting [11]) and -0.202 in experiment [3] (setting [12]). Besides, the fluorescence slope is -0.507 (inactive) in experiment [5] and 0.00681 (inactive) in experiment [7]. In addition, in experiment [6], the NADPH fluorescence slope was -6.8e-05 (inactive). Moreover, in [8], the outcome was inactive.
The molecule `COC(=O)C(c1ccccc1)N1CCCCCC1` (stereo unspecified) displayed a cell count in experiment [1] of 730. For the same molecule, the inhibition in experiment [1] was 0.3% (inactive); in experiment [2], 20.3% (inactive); in experiment [4] it was -11.4% (inactive); in experiment [9] it was -6.36% (inactive). The same molecule returned a nuclei count in experiment [2] of 165%. Moreover, the figures for the z-score in [3] (setting [10]), in [3] (setting [11]) and in experiment [3] (setting [12]) were -0.512, 1.36 and 1.38, respectively. The values for the fluorescence slope in experiment [5] and in experiment [7] were -0.406 (inactive) and 0.0047 (inactive), respectively. Moreover, in experiment [6], the NADPH fluorescence slope was -3.5e-05 (inactive). Further, the molecule was called inactive in experiment [8].

For orientation: inhibition means the change of the read-out against control, counted positive when it falls.
